# Laboratory results from ChEMBL document CHEMBL3632545, “1,3-Disubstituted and 1,3,3-trisubstituted adamantyl-ureas with isoxazole as soluble epoxide hydrolase inhibitors” (Bioorg Med Chem Lett, 2015).
# How the values were obtained:
# [1] = target: T1, Bifunctional epoxide hydrolase 2 (Homo sapiens, UniProt P34913); experiment: Inhibition of recombinant human soluble epoxide hydrolase using CMNPC as substrate by kinetic fluorescent assay
# T1 sequence (P34913 whole entry): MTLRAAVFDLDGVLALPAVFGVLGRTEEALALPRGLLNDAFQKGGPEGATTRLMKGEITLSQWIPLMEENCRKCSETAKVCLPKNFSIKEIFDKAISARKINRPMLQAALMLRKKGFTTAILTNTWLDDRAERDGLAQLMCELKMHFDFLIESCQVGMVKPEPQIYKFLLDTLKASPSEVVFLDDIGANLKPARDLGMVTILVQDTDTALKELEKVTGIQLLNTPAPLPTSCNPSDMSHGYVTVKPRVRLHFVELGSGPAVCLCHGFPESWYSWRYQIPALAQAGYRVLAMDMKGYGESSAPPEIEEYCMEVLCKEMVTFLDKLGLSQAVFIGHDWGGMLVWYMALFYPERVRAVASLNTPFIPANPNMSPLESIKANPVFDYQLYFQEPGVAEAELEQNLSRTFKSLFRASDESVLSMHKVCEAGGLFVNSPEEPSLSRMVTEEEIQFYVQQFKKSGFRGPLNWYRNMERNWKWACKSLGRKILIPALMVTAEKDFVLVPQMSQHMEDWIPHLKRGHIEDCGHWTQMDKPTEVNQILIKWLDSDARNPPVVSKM
# Procedure, shortened: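 Recombinant purified human sEH, CMNPC substrate, kinetic fluorescence read-out; IC50 derived. Where reported, values are the mean ± standard deviation of three separate measurements.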
# [2] = Metabolic stability in human liver microsomes assessed as compound remaining at 1 uM after 30 mins by LC/MS/MS analysis in presence of NADPH generating system; type: ADME; conditions: read-out: Stability
# Procedure, shortened: (§1)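 Compound at 1 μM incubated with human liver microsomes (1 mg/mL) at 37°C for 30 minutes, with or without an NADPH generating system. Read-out is percent of compound remaining. Values are the average of triplicates ± standard deviation.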
# [3] = Solubility of compound in sodium phosphate buffer at pH 7.4; type: physicochemical
# Procedure, shortened: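 Measured in 0.1 M sodium phosphate buffer, pH 7.4, containing 1% DMSO; reported as a concentration range bracketing the solubility limit (μM).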
# [4] = Metabolic stability in human liver microsomes assessed as compound remaining at 1 uM after 30 mins by LC/MS/MS analysis in absence of NADPH generating system; type: ADME; conditions: read-out: Stability; procedure, shortened: as §1
SMILES,IC50 [1] [nM],"remaining at 0.5 h, 1 µM [2] [%]",solubility [3] [µM],"remaining at 0.5 h, 1 µM [4] [%]"
Cc1ccc(-c2cc(CNC(=O)NCC34CC5CC(CC(C5)C3)C4)no2)cc1,15.4,0.4,75,97
COc1ccc(-c2cc(CNC(=O)NCC34CC5CC(CC(C5)C3)C4)no2)cc1,12.9,0.8,100,87
O=C(NCc1cc(-c2ccco2)on1)NCC12CC3CC(CC(C3)C1)C2,4.9,0.4,75,91
Cc1cc(CNC(=O)NCC23CC4CC(CC(C4)C2)C3)on1,6.7,2.9,450,72
CCc1cc(CNC(=O)NCC23CC4CC(CC(C4)C2)C3)on1,29.4,–,300,–
CC(C)c1cc(CNC(=O)NCC23CC4CC(CC(C4)C2)C3)on1,44.6,–,125,–
O=C(NCc1cc(-c2cccc(F)c2)no1)NCC12CC3CC(CC(C3)C1)C2,16.6,0.3,75,97
O=C(NCc1cc(-c2ccc(F)cc2)no1)NCC12CC3CC(CC(C3)C1)C2,10.5,–,50,–
CC(C)c1cc(CN(C)C(=O)NCC23CC4CC(CC(C4)C2)C3)no1,576,–,200,–
Cc1cc(C2CCCN2C(=O)NCC23CC4CC(CC(C4)C2)C3)no1 (stereo unspecified),524,–,525,–
CC(C)c1cc(C2CCCN2C(=O)NCC23CC4CC(CC(C4)C2)C3)no1 (stereo unspecified),247,–,250,–
CC(C)c1cc(CN(C)C(=O)NCC23CC4CC(CC(C4)C2)C3)on1,191,–,350,–
Cc1cc(C2CCCN2C(=O)NCC23CC4CC(CC(C4)C2)C3)on1 (stereo unspecified),91,–,575,–
Cc1ccc(-c2cc(CNC(=O)NC34CC5CC(C)(CC(C)(C5)C3)C4)no2)cc1,25.8,0.4,125,115
COc1ccc(-c2cc(CNC(=O)NC34CC5CC(C)(CC(C)(C5)C3)C4)no2)cc1,15,0.4,25,102
CC12CC3CC(C)(C1)CC(NC(=O)NCc1cc(-c4ccco4)on1)(C3)C2,4.1,0.3,75,95
Cc1cc(CNC(=O)NC23CC4CC(C)(CC(C)(C4)C2)C3)on1,123,0.1,200,83
CC12CC3CC(C)(C1)CC(NC(=O)NCc1cc(-c4cccc(F)c4)no1)(C3)C2,17,0.4,75,92
